# Source: PubChem BioAssay (Johns Hopkins Ion Channel Center)
# RGS4 pot – RGS4 potentiators or activators, primary screen, cell-based, HEK293 M3R inducible RGS4, calcium flux. 0.92% of 310,000 active. carbachol calcium flux Fluo4; hits give low values. B-score at 10 µM;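 active = B-score of the integrated calcium signal more than 4 SD below the library mean, with starting fluorescence not abnormally high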;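 also: negative B-score means reduced calcium response which marks RGS4 activation or potentiation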
#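 System: HEK293 FlpIn-TREx cells, stable M3R, doxycycline-inducible RGS4. Timing: overnight RGS4 induction, 30 min dye load 37 °C, 20 min compound RT. Also added: carbachol, ECmax concentration. Measured by: Fluo4 fluorescence kinetic imaging of calcium. Evaluation: integrated calcium ratio converted to B score.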
# RGS4 inh – RGS4 inhibitors, primary screen, cell-based, HEK293 M3R inducible RGS4, calcium flux | B-score at 10 µM | Regulator of G-protein signaling 4 (Homo sapiens), P49798 | 0.45% of 310,000 active | Fluo-4 calcium flux; hits give high values; triggered by carbachol at its EC20 | AID 463165, 2010;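 active = B-score, a plate-corrected calcium signal, over three deviations above library mean, with baseline fluorescence within five deviations of library mean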;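 also: RGS4 expression induced by doxycycline in cells with stable M3 receptor; B-score is computed from the integrated fluorescence ratio over baseline after carbachol; higher B-score means a larger calcium signal and so more RGS4 inhibition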
# Target sequence (P49798 whole entry, looked up): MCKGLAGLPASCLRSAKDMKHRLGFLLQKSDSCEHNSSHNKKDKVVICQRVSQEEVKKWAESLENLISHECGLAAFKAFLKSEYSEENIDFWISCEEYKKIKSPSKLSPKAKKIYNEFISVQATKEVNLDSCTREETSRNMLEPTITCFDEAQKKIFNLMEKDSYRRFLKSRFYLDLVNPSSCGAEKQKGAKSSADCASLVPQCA
# MrgX1 antag – antagonists of human MrgX1 receptor, primary screen, HEK293 cells, Fluo-4 calcium flux | 1.3% of 310,000 active | Mas-related G-protein coupled receptor member X1 (Homo sapiens), Q96LB2 | BAM8-22 antagonism; hits give low values | AID 588676, 2011 | B-score at 10 µM;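 active = calcium-response B-score plate-corrected more than 3 library SD below zero, starting fluorescence within 5 deviations, no agonist response on first addition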;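 also: peak minus trough fluorescence over baseline after final BAM8-22 challenge near maximal dose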
# Target sequence (Q96LB2 whole entry, looked up): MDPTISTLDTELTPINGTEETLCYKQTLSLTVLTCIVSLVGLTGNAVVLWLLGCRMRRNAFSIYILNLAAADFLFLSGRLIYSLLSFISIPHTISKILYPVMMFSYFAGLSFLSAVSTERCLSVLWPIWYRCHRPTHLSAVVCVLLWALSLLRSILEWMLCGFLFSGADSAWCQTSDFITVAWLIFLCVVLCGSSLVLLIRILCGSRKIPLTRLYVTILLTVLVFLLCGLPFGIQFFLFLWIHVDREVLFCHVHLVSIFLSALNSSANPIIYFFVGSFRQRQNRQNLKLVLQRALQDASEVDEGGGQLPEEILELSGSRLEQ
# MrgX1 PAM – positive allosteric modulators of MrgX1, primary screen, HEK293 cells, Fluo-4 calcium flux. FDSS; hits give high values. B-score at 10 µM. 0.63% of 310,000 active;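 active = plate-corrected calcium response at least 3 library SD above typical, normal starting fluorescence, not activating the receptor alone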;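 also: compound read alongside a low EC10 to EC30 dose of BAM8-22 agonist; peak minus trough fluorescence over baseline measured at the second addition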
# MrgX1 agonist – agonists of human MrgX1 receptor, primary screen, HEK293 cells, Fluo-4 calcium flux | Mas-related G-protein coupled receptor member X1 (Homo sapiens), Q96LB2 | Fluo-4 calcium fluorescence, agonist mode; hits give high values | B-score at 10 µM | 0.44% of 310,000 active;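 active = calcium response B-score plate-corrected fluorescence ratio at least 3 library SD, with starting fluorescence B-score inside 5 SD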
#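 Material: MrgX1-expressing HEK293 cells; input: 15,000 cells per well; doses: test compound given as first of three sequential additions; schedule: overnight plating before 1 h dye loading; technique: Fluo-4 NW calcium-flux fluorescence, kinetic read; evaluation: baseline-normalised fluorescence change ratio, B-scored; control set: plate-wise positive and negative controls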
# RGS4 block valid – enhanced carbachol calcium response, M3R/RGS4 cells, RGS4 inhibitor project, cell-based, validation screen, HEK293 M3R/RGS4, calcium flux | shares compounds with RGS4 inh | carbachol calcium Fluo-4 fluorescence; carbachol added at its EC20; 0 = buffer wells, 100 = carbachol control | calcium response, % at 10 µM | AID 492999, 2010 | 65% of 1,700 active;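 active = duplicate-averaged calcium response above the buffer-only control mean plus 5 SD of those controls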;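 also: integrated fluorescence ratio F max minus min over baseline F0; higher response in RGS4-induced cells means RGS4 inhibition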
# M3R Ca ctr – carbachol calcium response in non-induced M3R cells, confirmation, counter-screen for RGS4 inhibitor project, cell-based, HEK293 M3R. carbachol calcium Fluo-4; submaximal (EC20) carbachol stimulus; buffer wells 0%, carbachol control wells 100%. activity (percent), % at 10 µM. 20% of 1,900 active. AID 493000, 2010. shares compounds with RGS4 inh; call rule not given here;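 also: RGS4 induction absent so cells express M3R without RGS4; higher means more calcium signal and flags a non-specific hit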
# M3R basal Ca ctr – second counter-screen for RGS4 inhibitors: non-induced cells without carbachol | shares compounds with RGS4 inh | HEK293 M3R/RGS4 non-induced, Fluo-4 calcium, no carbachol; normalised: buffer wells 0%, carbachol wells 100% | calcium response (agonist-mode artifact), % at 10 µM | 22% of 1,900 active | AID 493001;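 active = duplicate-averaged calcium rise in uninduced cells above buffer wells' mean plus 5 SD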
# * hit, by the source's call; i = inactive; · = no result shown. Rows were chosen to be rich in hits. Some 3.5% of all compounds tested hit in one or more screens of this group.
SMILES,RGS4 pot,RGS4 inh,MrgX1 antag,MrgX1 PAM,MrgX1 agonist,RGS4 block valid,M3R Ca ctr,M3R basal Ca ctr
C=CCOc1ccc(C(=O)/C=C2/C(=O)Nc3ccccc32)cc1,i,4.7*,i,i,i,14%*,37%*,i
Cc1nc2nc(-c3ccco3)[nH]n2c(=O)c1Cc1ccccc1,i,i,i,i,i,·,·,·
O=C(c1ccc(F)cc1F)N1CCCc2ccccc21,i,i,i,i,i,·,·,·
CCOC(=O)C1=C(O)C(=O)N(CCCn2ccnc2)C1c1ccc(OC)cc1 (stereo not given),i,i,i,i,i,·,·,·
O=C(Cc1c(O)c2ccccc2[nH]c1=O)NC1CCCCCC1,i,i,i,i,i,·,·,·
Cc1ccc(N2C(=O)[C@@H]3C(C(=O)C(c4ccccc4)c4ccccc4)=NN[C@@H]3C2=O)cc1,i,7.2*,i,i,i,29%*,102%*,i
Cc1ccc(C(=O)NC2CCCN(c3ccc(C(F)(F)F)cn3)C2)cn1 (stereo not given),i,i,i,i,i,·,·,·
CCOc1cccc(-c2c(C(=O)N/N=C/c3ccc(C)s3)nnn2-c2nonc2N)c1,i,i,i,i,i,·,i,i
CCOc1ccccc1NC(=O)CN(c1ccc(Cl)cc1)S(C)(=O)=O,i,i,i,i,i,·,·,·
Cc1cccc(-n2c3nc(=O)[nH]c(=O)c-3cc3c(C)nn(-c4ccccc4)c32)c1C,i,7*,i,i,i,i,i,i
COC(=O)c1ccc(COc2ccccc2/C=C(\C#N)C(=O)Nc2c(C)cc(C)cc2C)cc1,i,i,i,i,i,i,i,i
CC1=NN(Cc2ccccc2)C(=O)C1C(c1ccccc1)C(C#N)C#N (stereo not given),i,i,i,i,i,i,i,i
Cc1[nH]n(-c2ccccc2)c(=O)c1C(C[N+](=O)[O-])c1ccc(Cl)cc1 (stereo not given),i,10*,i,i,32*,28%*,i,11%*
C[C@]12C(=O)N(c3ccccc3)C(=O)N1[C@@H]1c3ccccc3OC[C@@H]1[C@H]2c1ccccc1,i,i,i,i,i,i,i,i
O=[N+]([O-])c1ccc2cn(-c3ccccc3)nc2c1,i,i,i,i,i,·,·,·
CCOC(=O)COc1ccc(/C=C/[N+](=O)[O-])c(OCC(=O)OCC)c1,i,11*,i,i,i,24%*,34%*,i
CCOC(=O)COc1cccc2c(=O)n(CC(=O)N3CCCCC3)ccc12,i,i,i,i,i,·,·,·
Nc1nc(Cl)cc(N2CCCC2)n1,i,i,i,i,i,·,·,·
Cc1ccc(C)c(-c2csc(N/N=C/c3ccco3)n2)c1,i,i,i,i,i,·,·,·
CC1CCN(c2c(NCC3CCC(C(=O)NCCc4ccccc4)CC3)c(=O)c2=O)CC1 (stereo not given),i,i,i,i,i,·,i,i
CCn1c2ccccc2c2cc(/C=N/NC(=O)c3ccccc3)ccc21,i,i,i,i,i,i,i,i
O=C(OCC(=O)c1c[nH]c2ccccc12)c1cc(Br)ccc1O,i,i,i,i,i,·,·,·
Cc1ccc(-c2csc(NC(=O)CSc3nc4ccccc4[nH]3)n2)cc1,i,i,·,·,·,·,i,i
CCCCCCCCNC(=S)NCCN1CCCCC1,i,i,·,·,·,·,·,·
O=c1c2ccccc2c(-c2n[nH]c(=S)o2)nn1Cc1ccccc1,i,i,i,i,i,·,·,·
SMILES,RGS4 pot,RGS4 inh,MrgX1 antag,MrgX1 PAM,MrgX1 agonist,RGS4 block valid,M3R Ca ctr,M3R basal Ca ctr
COc1ccc(C(=O)c2sc(Nc3ccccc3F)nc2N)cc1,i,i,i,i,i,·,i,i
Cc1cccc(NC(=O)N2CCc3ccccc3C2)c1C,i,i,i,i,i,·,·,·
COc1cccc(OC)c1C(=O)NC(=S)NNC(=O)[C@H]1C[C@@H]1c1ccccc1,i,i,i,i,i,·,·,·
CC1=Nn2c(nc(-c3ccccc3)c2-c2ccccc2)NC(=O)C1Br (stereo not given),i,i,i,i,i,·,·,·
CN(C(=O)Cn1cc(C(F)(F)F)ccc1=O)c1c(N)n(Cc2ccccc2)c(=O)[nH]c1=O,i,i,i,i,i,·,·,·
Cc1ccc(-c2cc(-c3ccc(F)cc3)nc(N)c2C#N)o1,i,6*,i,i,i,i,i,i
C=CCn1c(SCC(=O)Nc2c(C)cccc2C)nnc1-c1cnccn1,i,i,i,i,i,·,·,·
CNC(=O)c1nnsc1S(=O)c1ccc(Cl)cc1 (stereo not given),i,7.3*,·,·,·,30%*,i,14%*
COC(=O)CSC1=C(C#N)C(=O)NC(c2ccccc2)S1 (stereo not given),i,5.1*,i,i,i,47%*,i,9.5%*
CC(=O)Oc1ccc2ccccc2c1C(NC(=O)Cc1ccccc1)c1ccccc1 (stereo not given),i,5.5*,i,i,i,14%*,30%*,i
NC(=O)C1=NOC(CNc2ncc(C(F)(F)F)cc2Cl)C1 (stereo not given),i,i,i,i,i,i,i,i
COc1cccc(OC)c1NC(=O)c1nc2c(nnn2Cc2ccccc2Cl)c(=O)[nH]1,i,5.5*,i,i,i,14%*,i,i
Cc1cccc2cc(/C=C/C(=O)c3ccco3)c(Cl)nc12,i,i,i,i,i,·,·,·
